Reference: ChEMBL document CHEMBL4049456, “Identification of 4-(Aminomethyl)-6-(trifluoromethyl)-2-(phenoxy)pyridine Derivatives as Potent, Selective, and Orally Efficacious Inhibitors of the Copper-Dependent Amine Oxidase, Lysyl Oxidase-Like 2 (LOXL2)” (J Med Chem, 2017)
pIC50: −log10 of the molar value.

Key:
Protein-lysine 6-oxidase = target: T1, Protein-lysine 6-oxidase (Homo sapiens, UniProt P28300); experiment: Inhibition of human LOX expressed in HEK cells assessed as reduction of H2O2 production from oxidative deamination of DAP preincubated for 2 hrs followed by substrate addition in presence of 0.1% BSA measured every 2 mins for 1 hr by amplex red reagent-based fluorescence assay; type: cell-based
T1 sequence (P28300 whole entry): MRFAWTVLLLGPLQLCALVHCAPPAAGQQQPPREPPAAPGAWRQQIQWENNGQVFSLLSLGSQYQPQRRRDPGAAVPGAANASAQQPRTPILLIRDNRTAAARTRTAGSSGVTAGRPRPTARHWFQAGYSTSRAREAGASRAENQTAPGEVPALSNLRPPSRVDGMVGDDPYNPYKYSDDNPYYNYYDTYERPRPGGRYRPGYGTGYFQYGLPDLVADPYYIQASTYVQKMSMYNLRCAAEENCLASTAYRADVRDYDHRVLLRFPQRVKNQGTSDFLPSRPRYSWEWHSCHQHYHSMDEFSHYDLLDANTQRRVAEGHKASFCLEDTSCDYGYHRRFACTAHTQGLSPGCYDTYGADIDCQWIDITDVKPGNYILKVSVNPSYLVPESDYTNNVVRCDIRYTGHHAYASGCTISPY

[1] = target: T2, Lysyl oxidase homolog 2 (Mus musculus) (UniProt P58022); experiment: (§1) Inhibition of recombinant mouse LOXL2 expressed in mouse whole blood assessed as reduction of H2O2 production from oxidative deamination of DAP preincubated for 2 hrs followed by substrate addition measured every 2 mins for 1 hr by amplex red reagent-based fluorescence assay
T2 sequence (whole entry): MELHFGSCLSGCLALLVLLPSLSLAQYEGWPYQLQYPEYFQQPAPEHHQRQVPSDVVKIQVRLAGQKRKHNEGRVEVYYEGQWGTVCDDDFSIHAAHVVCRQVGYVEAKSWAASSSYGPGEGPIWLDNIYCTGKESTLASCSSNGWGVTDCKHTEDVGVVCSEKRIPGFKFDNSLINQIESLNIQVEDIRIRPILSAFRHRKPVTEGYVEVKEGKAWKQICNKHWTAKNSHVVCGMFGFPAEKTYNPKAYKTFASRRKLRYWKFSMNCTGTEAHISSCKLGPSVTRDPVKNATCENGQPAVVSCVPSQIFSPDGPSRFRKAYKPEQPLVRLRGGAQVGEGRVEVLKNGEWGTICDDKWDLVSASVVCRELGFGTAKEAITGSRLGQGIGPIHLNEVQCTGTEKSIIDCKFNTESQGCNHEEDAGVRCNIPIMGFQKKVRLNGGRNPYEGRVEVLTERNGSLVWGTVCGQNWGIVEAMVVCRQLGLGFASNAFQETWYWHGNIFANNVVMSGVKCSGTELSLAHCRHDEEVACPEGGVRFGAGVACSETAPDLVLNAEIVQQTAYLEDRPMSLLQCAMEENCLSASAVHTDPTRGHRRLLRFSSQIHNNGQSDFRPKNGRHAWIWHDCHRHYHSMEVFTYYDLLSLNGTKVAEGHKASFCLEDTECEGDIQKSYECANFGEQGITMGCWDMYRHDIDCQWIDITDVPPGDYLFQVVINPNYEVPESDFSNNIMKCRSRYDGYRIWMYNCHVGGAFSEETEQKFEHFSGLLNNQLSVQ

Lysyl oxidase homolog 2 = target: T3, Lysyl oxidase homolog 2 (Mus musculus, UniProt P58022); experiment: as §1
T3 sequence (P58022 whole entry): T2 sequence (whole entry)

[2] = target: T4, Amine oxidase [copper-containing] 3 (Homo sapiens) (UniProt Q16853); experiment: Inhibition of SSAO in human plasma assessed as reduction of H2O2 production from oxidative deamination of benzylamine at 10 uM preincubated for 2 hrs followed by substrate addition measured every 2 mins for 1 hr by amplex red reagent-based fluorescence assay relative to control
T4 sequence (whole entry): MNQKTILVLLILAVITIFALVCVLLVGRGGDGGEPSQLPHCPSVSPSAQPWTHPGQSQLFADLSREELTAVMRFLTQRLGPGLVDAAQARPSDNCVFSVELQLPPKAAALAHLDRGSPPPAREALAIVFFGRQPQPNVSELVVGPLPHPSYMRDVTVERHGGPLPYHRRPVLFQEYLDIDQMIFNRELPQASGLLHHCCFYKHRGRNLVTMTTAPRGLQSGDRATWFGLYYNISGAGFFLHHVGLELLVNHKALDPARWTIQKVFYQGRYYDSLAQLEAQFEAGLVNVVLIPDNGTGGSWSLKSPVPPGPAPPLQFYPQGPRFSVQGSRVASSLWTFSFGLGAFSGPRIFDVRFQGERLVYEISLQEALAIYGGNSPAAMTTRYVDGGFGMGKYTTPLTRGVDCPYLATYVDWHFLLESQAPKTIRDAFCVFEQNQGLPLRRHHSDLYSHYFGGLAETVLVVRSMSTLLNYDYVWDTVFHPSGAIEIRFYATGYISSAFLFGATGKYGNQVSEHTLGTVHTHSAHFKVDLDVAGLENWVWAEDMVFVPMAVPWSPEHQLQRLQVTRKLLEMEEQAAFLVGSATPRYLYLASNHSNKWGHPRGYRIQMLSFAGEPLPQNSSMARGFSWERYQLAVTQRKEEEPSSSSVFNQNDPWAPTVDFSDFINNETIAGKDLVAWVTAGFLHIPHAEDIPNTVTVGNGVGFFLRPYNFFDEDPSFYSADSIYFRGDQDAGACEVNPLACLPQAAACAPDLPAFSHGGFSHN
Method in brief: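 Endogenous SSAO in human plasma was the enzyme source and benzylamine the substrate. After a 2 h preincubation with compound, percent inhibition was calculated relative to a vehicle control and to a control containing 1 μM of the known SSAO inhibitor PXS-4681A.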

[3] = Cmax in C57BL/6 mouse plasma at 30 mg/kg, po by LC-MS/MS analysis; type: ADME, organism-based; design: dose 30 mg/kg, route oral
Method in brief: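 Normal C57BL/6 mice, n = 3 per time point, received a single oral 30 mg/kg dose formulated in 0.5% methylcellulose.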

Mus musculus = experiment: Antifibrotic activity in C57BL/6 mouse assessed as reduction of lung fibrosis administered as po qd for 15 days starting 1 day prior to bleomycin instillation measured on day 14 post bleomycin instillation by Masson's trichrome staining-based assay; type: functional
Method in brief: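 Lung fibrosis induced in male C57BL/6 mice aged 6 to 7 weeks by a single oropharyngeal dose of bleomycin (1.5 U/kg). Compound given orally once daily at 3, 10, 30 or 60 mg/kg for 15 days, starting 1 day before bleomycin. Lungs taken at day 14 post-bleomycin, stained with H&E and Masson's trichrome, and an Ashcroft score assigned.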

Cl.NCc1cc(Oc2cccc(C(=O)N3C[C@@H](O)[C@H](F)C3)c2)nc(C(F)(F)F)c1 (racemic)
pIC50 (Protein-lysine 6-oxidase): 4.46
IC90 [1]: 5.6 µM
pIC50 (Lysyl oxidase homolog 2): 6.07
inhibition [2]: 16%
Cmax [3]: 3.09 µM
Activity (Mus musculus): Dose-dependent effect
minimal effective dose (Mus musculus; C57BL/6, po, read-out: MED): 30 mg/kg
